{"source": "paper PMC3375358", "about": "(Journal of Medicinal Chemistry, 2012)", "key": {"[1]": {"biological_target": "KIX-KID interaction (Homo sapiens, UniProt Q92793)", "sequence (Q92793 587-666 limits assumed)": "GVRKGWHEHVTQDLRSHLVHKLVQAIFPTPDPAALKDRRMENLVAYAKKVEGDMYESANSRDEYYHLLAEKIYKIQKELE", "assay": "in vitro renilla luciferase complementation assay for KIX-KID interaction", "assay_type": "biochemical", "outline": "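KIX-KID binding was measured in vitro by renilla luciferase complementation, with test compounds up to 50 μM. IC50 values are given as mean ± SD from at least two independent experiments. The value is listed as >50 if IC50 was not reached at the top concentration.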"}, "[2]": {"test_system": "CREB-mediated gene transcription", "assay": "CREB reporter assay in HEK 293T cells", "assay_type": "cell-based", "outline": "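Inhibition of CREB-dependent reporter transcription by test compounds was measured in HEK 293T cells, with a top concentration of 50 μM. IC50 values are given as mean ± SD from at least two independent experiments. Where IC50 was not reached at the highest concentration, the value is recorded as >50.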"}}}
{"smiles": "O=c1oc2cc3ccccc3cc2c(=O)n1-c1ccc(Cl)cc1", "note": "[Compound 2, 3-(4-Chlorophenyl)-2H-naphtho[2,3-e][1,3]oxazine-2,4-(3H)-dione]", "values": [{"measurement": "activity in inhibiting KIX-KID interaction (in words)", "setting": "[1]", "value": "neither of these compounds showed any activity"}, {"measurement": "activity in cell-based CREB reporter assay (in words)", "setting": "[2]", "value": "low or no inhibitory activity"}]}
{"smiles": "O=c1[nH]c2cc3ccccc3cc2c(=O)n1-c1ccc(Cl)cc1", "note": "[Compound 3, 3-(4-Chlorophenyl)-benzo[g]quinazoline-2,4-(1H,3H)-dione]", "values": [{"measurement": "activity in inhibiting KIX-KID interaction (in words)", "setting": "[1]", "value": "neither of these compounds showed any activity"}, {"measurement": "activity in cell-based CREB reporter assay (in words)", "setting": "[2]", "value": "low or no inhibitory activity"}]}
{"smiles": "Clc1ccc(Nc2noc3cc4ccccc4cc23)cc1", "note": "[Compound 4, N-(4-Chlorophenyl)-naphtho[2,3-d]isoxazol-3-amine]", "values": [{"measurement": "activity in inhibiting KIX-KID interaction (in words)", "setting": "[1]", "value": "inactive"}, {"measurement": "activity in cell-based CREB reporter assay (in words)", "setting": "[2]", "value": "very weak activity"}]}
{"smiles": "Cn1nc(Nc2ccc(Cl)cc2)c2cc3ccccc3cc21", "note": "[Compound 6, N-(4-Chlorophenyl)-1-methyl-1H-benzo[f]indazol-3-amine]", "values": [{"measurement": "activity in cell-based CREB reporter assay (in words)", "setting": "[2]", "value": "inactive"}]}
